Among the data in the RNAGym collection of RNA variant scans (doi:10.1126/science.aae0568) are yeast fitness values, retold here.

Fewer inactive variants are shown than the library holds.

The chains are these.
B1: tRNA (parent)
chain: GUUCCGUUGGCGUAAUGGUAACGCGUCUCCCUCCUAAGGAGAAGACUGCGGGUUCGAGUCCCGUACGGAACG

In the series the parent is B1. The series is described as follows: yeast fitness relative to wild type (ratio to wild type); higher = fitter; tRNA-Arg(CCU), competitive growth, 37 C, YPD. In outline:
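Variants of the tRNA-Arg(CCU) gene were chemically synthesised with a 3% per-site mutation rate across 69 sites and placed at the native genomic locus in Saccharomyces cerevisiae. Six parallel replicates of the pooled strains were competed in YPD at 37°C for 24 hours, and gene amplicons from the start and end populations were read by 100-nucleotide paired-end sequencing. Darwinian fitness relative to wild type was derived from changes in genotype frequencies. Genotypes required ≥ 100 starting reads, and estimates < 0.5 were set to 0.5.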
On to A15U C24A G25A U47C G52C C62U C66A A70C, for which the yeast fitness is not above 0.5.

For the variant A15G U54G, the yeast fitness turned out to be 0.612.

For the variant A15G U54C, the yeast fitness was 0.905.

For the variant A15G U54A, the yeast fitness is 0.648.

For A15G C49A A69U, the yeast fitness came to 0.579.

As for A15G C30G A37C A65U C66G, the yeast fitness was not above 0.5.

As to A15G C31A, the yeast fitness was 0.623.

On to A15G G58C G68A, for which the yeast fitness is 0.593.

For A15G G25A C49U A65U, the yeast fitness was determined as 0.58.

As for A15G U54A C61U, the yeast fitness was 0.57.

As to A15U A20C U32G, the yeast fitness is not above 0.5.

In the case of A15G C31U A42U A70U, the yeast fitness was 0.602.

In the case of A15G G38A A40G A69U, the yeast fitness is not above 0.5.

A15G C33U A65U: the yeast fitness was found to be 0.543.

On to A15U C27A C61U, for which the yeast fitness is not above 0.5.

For A15U C27A C61G, the yeast fitness was not above 0.5.

With A15G C55U U59C A65C, the yeast fitness was not above 0.5.

Take A15G G56C: the yeast fitness turned out to be 0.651.

As to A15G G39C C62U G63C, the yeast fitness is not above 0.5.

A15G G44C: the yeast fitness is 0.785.

Consider A15G U28C A37C, for which the yeast fitness was not above 0.5.

For A15U C22G A69U, the yeast fitness worked out at 0.608.

As for A15G C46U C61G, the yeast fitness stood at 0.581.

Turning to A15G G41C, the yeast fitness was determined as 0.827.

Regarding A15G C33G G50A, the yeast fitness is not above 0.5.

In the case of A15G G17A C30A U47C, the yeast fitness is not above 0.5.

On to A15G U16C, for which the yeast fitness stood at 0.927.

Consider A15G U16A, for which the yeast fitness turned out to be 0.919.

On to A15U A45U G68C, for which the yeast fitness was not above 0.5.

As for A15U A40U G52A A65C, the yeast fitness was not above 0.5.

Take A15G C46U A70U: the yeast fitness was 0.829.

Turning to A15G U16A G38C C62G G68A, the yeast fitness is not above 0.5.

For A15G C31G A40U, the yeast fitness stood at 0.586.

In the case of A15G U64C, the yeast fitness was determined as 0.976.

Turning to A15U C24G C30U, the yeast fitness stood at 0.608.

With A15G G23A G25A G38A A70U, the yeast fitness was not above 0.5.

Turning to A15U C22A G23A C24A G56C, the yeast fitness is not above 0.5.

Take A15G G17C C33A C46A G52A: the yeast fitness was not above 0.5.

On to A15U A20G G41C C60U G67A, for which the yeast fitness is not above 0.5.

As for A15U A43U G48A G68C, the yeast fitness is not above 0.5.

As for A15G G39A A70C, the yeast fitness is 0.742.

As for A15U C27A C49G U64A, the yeast fitness was found to be 0.639.

With A15U A20G A45U, the yeast fitness is not above 0.5.

For the variant A15G G23A G25A G38A, the yeast fitness came out at 0.746.

On to A15U C24G A45G G52A U54A, for which the yeast fitness is not above 0.5.

Consider A15U A69U, for which the yeast fitness came to 0.696.

Regarding A15U C24G C30U A57U A69C, the yeast fitness was not above 0.5.

In the case of A15U A57U, the yeast fitness is 0.666.

Take A15G G17A A65G: the yeast fitness is not above 0.5.

Turning to A15G G52U, the yeast fitness worked out at 0.73.

On to A15G G52C, for which the yeast fitness was found to be 0.568.

Consider A15G G52A, for which the yeast fitness turned out to be 0.772.

As for A15U C22A A43G G51C, the yeast fitness is not above 0.5.

As to A15U C24U, the yeast fitness came to 0.627.

In the case of A15U C24A, the yeast fitness turned out to be 0.53.

Take A15U C24G: the yeast fitness was determined as 0.647.

With A15G G41A C49A C66A, the yeast fitness amounted to 0.53.

Turning to A15G G23A, the yeast fitness was 0.931.

As for A15G U26G C30U, the yeast fitness is not above 0.5.

As to A15G C30G A42C A43C C46G, the yeast fitness was not above 0.5.

Take A15G G17A C46U: the yeast fitness worked out at 0.738.

With A15G G39A C49U, the yeast fitness is 0.679.

For the variant A15G U35G A45U, the yeast fitness was not above 0.5.

Consider A15U A20G U28A C33G, for which the yeast fitness is not above 0.5.

Take A15G C55U G56A: the yeast fitness stood at 0.58.

On to A15U A20G G63C, for which the yeast fitness was 0.555.

As to A15G U16A A20G U28A C30A C33A A36U A69C, the yeast fitness was not above 0.5.

Turning to A15U A20C G23A G50C, the yeast fitness was determined as 0.577.

Take A15U A65U A70C: the yeast fitness was not above 0.5.

As to A15G C30U G52A A70U, the yeast fitness came out at 0.581.

For A15G G50A A57G, the yeast fitness stood at 0.584.

Consider A15G C34A, for which the yeast fitness amounted to 0.811.

Regarding A15U A70U, the yeast fitness came out at 0.836.

With A15U A70G, the yeast fitness was found to be 0.663.

As for A15U A70C, the yeast fitness is 0.867.

For the variant A15G G67A A69U, the yeast fitness was 0.637.

Consider A15G G48C G51A, for which the yeast fitness is not above 0.5.

Consider A15U C22G C31G U32G, for which the yeast fitness was found to be 0.626.

As for A15U C22U G44C, the yeast fitness is not above 0.5.

Take A15G U28C U35A G38A C46G C62U: the yeast fitness stood at 0.718.

With A15G G23A G50A A57C A65U, the yeast fitness amounted to 0.6.

In the case of A15U A42U C49G C60A, the yeast fitness was not above 0.5.

A15U A43U C46G C61A: the yeast fitness was not above 0.5.

A15U C24G U32A G41A: the yeast fitness was not above 0.5.

A15G G23C A45G G52A G63A: the yeast fitness is not above 0.5.

Consider A15U A21G G25C C33A A37U, for which the yeast fitness was determined as 0.554.

As for A15U C24G G56A, the yeast fitness was not above 0.5.

For the variant A15G G48C A69U, the yeast fitness worked out at 0.636.

Regarding A15G U16A U19C C30U G52C, the yeast fitness is not above 0.5.

As for A15U A40G A65U, the yeast fitness was 0.516.

For A15G G41A A69U, the yeast fitness worked out at 0.615.

As to A15U C27A, the yeast fitness was found to be 0.593.

For the variant A15G G48A G58C, the yeast fitness is 0.759.

Take A15G G44A G50C A70G: the yeast fitness is not above 0.5.

With A15U C24G A42C A43C, the yeast fitness is not above 0.5.

Consider A15G C29G C34G C66G, for which the yeast fitness is not above 0.5.

For A15U A40U, the yeast fitness amounted to 0.637.

As for A15U A42C U47A G63C A69C, the yeast fitness is not above 0.5.

As to A15U A45U A69C, the yeast fitness was 0.647.

In the case of A15G G50A G56A, the yeast fitness amounted to 0.552.

In the case of A15U A20G G52C A65U G67C, the yeast fitness was not above 0.5.

As for A15U A20C G67U, the yeast fitness amounted to 0.605.

On to A15U A45C C55U, for which the yeast fitness was not above 0.5.

As to A15U A20G C27U C30A, the yeast fitness is not above 0.5.

On to A15U A20C G48A A69C, for which the yeast fitness was not above 0.5.

With A15G U32A G52C G68A, the yeast fitness was not above 0.5.

For the variant A15G U47G G56A, the yeast fitness is not above 0.5.

Consider A15G C29G C49U, for which the yeast fitness was found to be 0.606.

With A15G G39C U54C C55U, the yeast fitness is not above 0.5.

For A15G U26A C60U A70C, the yeast fitness came out at 0.52.

For the variant A15G C30U A70C, the yeast fitness was determined as 0.615.

For A15U C22G G52C A65C, the yeast fitness is not above 0.5.

A15G C34U G44C G50C C62U: the yeast fitness was not above 0.5.

In the case of A15U A21G C49U, the yeast fitness was determined as 0.556.

For the variant A15G G44C C61U, the yeast fitness was determined as 0.607.

In the case of A15G C30G A37C C49U G63A, the yeast fitness is not above 0.5.

Regarding A15U A20C G23A C30U, the yeast fitness was not above 0.5.

With A15G U32G A43C, the yeast fitness is not above 0.5.

With A15G U26G G41C A43C C66A, the yeast fitness is not above 0.5.

On to A15U A45U G68C A70U, for which the yeast fitness was not above 0.5.

On to A15U C24A G25A U47C G52C, for which the yeast fitness is not above 0.5.

For A15G C46G G52A, the yeast fitness was found to be 0.576.

As to A15G U19C C46G C55U, the yeast fitness was not above 0.5.

Take A15G G23C A45G G52A: the yeast fitness was 0.65.

Consider A15U A57C A65U A69C, for which the yeast fitness was not above 0.5.

On to A15G C61U A65U C66U, for which the yeast fitness was not above 0.5.

For A15U C22G G48C G63C A70C, the yeast fitness was not above 0.5.

In the case of A15G U54A C62U, the yeast fitness was not above 0.5.

For the variant A15G G56C C66G, the yeast fitness is not above 0.5.

With A15U A20C G50C, the yeast fitness was not above 0.5.

Regarding A15G U47C A69C, the yeast fitness came to 0.754.

As to A15G G25A C27U C49U, the yeast fitness was found to be 0.714.

Regarding A15G G48A A65U, the yeast fitness turned out to be 0.759.

For the variant A15U A36U A40U G68C, the yeast fitness is 0.643.

With A15G U35A C62A G63C, the yeast fitness was not above 0.5.

With A15G U28C C30U A69U, the yeast fitness was 0.633.

In the case of A15G G44C U59A, the yeast fitness was not above 0.5.

For A15U A43U C55G, the yeast fitness is not above 0.5.

Regarding A15U C22G A70C, the yeast fitness was not above 0.5.

On to A15G U26C, for which the yeast fitness was found to be 0.802.

Regarding A15G U26G, the yeast fitness is 0.703.

A15G C33G G44A C46G C66U: the yeast fitness was not above 0.5.

Take A15G C30G C66U: the yeast fitness was not above 0.5.

Turning to A15U A43G U47A, the yeast fitness worked out at 0.547.

As to A15U A36G G51C C55G, the yeast fitness is not above 0.5.

With A15U A20C G23A G50C G63A, the yeast fitness was not above 0.5.

Turning to A15G C30U C33A G41C C46U G48C, the yeast fitness is 0.551.

A15G G39A C62G: the yeast fitness came to 0.568.

Take A15G C30G G68A: the yeast fitness is not above 0.5.

As for A15G C30G C31A, the yeast fitness was not above 0.5.

For A15U A36G A37U A65U, the yeast fitness is not above 0.5.

With A15G G63C A69U, the yeast fitness amounted to 0.651.

As to A15U C22U, the yeast fitness was 0.743.

With A15U C22A, the yeast fitness is 0.738.

Consider A15U C22G, for which the yeast fitness amounted to 0.67.

For A15G G41C G51C, the yeast fitness is not above 0.5.

As for A15G C30A U59C C62U G68U, the yeast fitness was not above 0.5.

As to A15U C22G C31U C60A, the yeast fitness was not above 0.5.

For A15G G52C A70U, the yeast fitness was not above 0.5.

For the variant A15G C31A C55U, the yeast fitness was not above 0.5.

A15G U16C A20C A21U U26C: the yeast fitness was not above 0.5.

Consider A15U C22G C31U A65U A69U, for which the yeast fitness was not above 0.5.

For the variant A15U A21C C29A U32A, the yeast fitness worked out at 0.728.

For A15G G38C C60G, the yeast fitness was not above 0.5.

For A15G C62U, the yeast fitness was determined as 0.994.

As to A15G C62A, the yeast fitness was determined as 0.798.

Take A15G G41C C49G C55U C61A: the yeast fitness was 0.638.
